Drawing on ChEMBL document CHEMBL1147479, “Synthesis and biological evaluation of benzimidazole-4,7-diones that inhibit vascular smooth muscle cell proliferation” (Bioorg Med Chem Lett, 2004), this text covers IC50 for 36 molecules.

A word on the IC50: it is the concentration needed to halve the response being measured.

For this assay, the species on record is Rattus norvegicus. Kind of assay: Inhibitory activity against the PDGF-induced proliferation of rat aortic smooth muscle cell (RAoSMC). The class given is functional, organism-based. An outline of the steps:
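Smooth muscle cells isolated from rat thoracic aorta, kept in DMEM with 10% FBS. Seeded in triplicate at 1×10³ cells/well and grown 24 h, then starved in 0.2% FBS for 72 h. Treated for 48 h in DMEM with PDGF (5 ng/mL) and 5% FBS. Proliferation read by WST-1 uptake (colorimetric); IC50 derived by comparison with mycophenolic acid standard.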

In the case of `O=C1C(Cl)=C(Nc2ccccc2)C(=O)c2[nH]cnc21`, inhibition was half-maximal at 5500 nM (IC50). To `O=C1C(Cl)=C(Nc2cccc(Br)c2)C(=O)c2[nH]cnc21` belongs 1600 nM.

Consider `O=C1C(Br)=C(Nc2ccc(F)cc2)C(=O)c2[nH]cnc21`, for which half-maximal inhibition (IC50) required 1000 nM. Regarding `O=C1C(Br)=C(Nc2cccc(I)c2)C(=O)c2[nH]cnc21`, half-maximal inhibition (IC50) required 2500 nM. As for `Cc1nc2c([nH]1)C(=O)/C(=N/c1ccc(F)c(F)c1F)C(Cl)=C2O`, the figure is 1100 nM. As for `COc1ccc(OC)c2[nH]cnc12`, the figure is greater than 100000 nM; as for `Cc1nc2c([nH]1)C(=O)/C(=N/c1ccccc1)C(Cl)=C2O`, 800 nM. As for `Cc1ccc(NC2=C(Br)C(=O)c3nc[nH]c3C2=O)cc1`, the figure is 1000 nM; as for `Cc1nc2c([nH]1)C(=O)/C(=N/c1cccc(Br)c1)C(Cl)=C2O`, 1000 nM; as for `Cc1nc2c([nH]1)C(=O)/C(=N/c1ccc(F)cc1)C(Cl)=C2O`, 3000 nM. Take `O=C1C(Cl)=C(Nc2ccccc2)C(=O)c2[nH]c(C(F)(F)F)nc21`: half-maximal inhibition (IC50) required 50000 nM. The molecule `Cc1nc2c([nH]1)C(=O)/C(=N/c1cccc(Cl)c1)C(Cl)=C2O` returned an IC50 of 900 nM. As for `O=C1C(Cl)=C(Nc2cccc(Cl)c2)C(=O)c2[nH]cnc21`, the figure is 1400 nM; as for `O=C1C(Cl)=C(Nc2cccc(I)c2)C(=O)c2[nH]cnc21`, 1300 nM; as for `O=C1C(Br)=C(Nc2ccc(Cl)cc2)C(=O)c2[nH]cnc21`, 4000 nM. To `O=C1C(Br)=C(Nc2ccccc2)C(=O)c2[nH]cnc21` belongs 1100 nM; to `O=C1C(Cl)=C(Nc2ccc(I)cc2)C(=O)c2[nH]c(C(F)(F)F)nc21`, 25000 nM; to `O=C1C(Cl)=C(Nc2ccc(Cl)cc2)C(=O)c2[nH]c(C(F)(F)F)nc21`, 15000 nM.

Consider `Cc1ccc(NC2=C(Cl)C(=O)c3nc(C(F)(F)F)[nH]c3C2=O)cc1`, for which the half-maximal inhibitory concentration (IC50) was determined as 40000 nM.

`COc1ccc(OC)c2[nH]c(C)nc12` gave an IC50 greater than 100000 nM.

Molecule `O=C1C(Cl)=C(Nc2ccc(I)cc2)C(=O)c2[nH]cnc21` yielded an IC50 of 1300 nM. This counts as single-digit micromolar. As for `O=C1C(Cl)=C(Nc2ccc(F)cc2)C(=O)c2[nH]c(C(F)(F)F)nc21`, the figure is 12000 nM. To `Cc1nc2c([nH]1)C(=O)/C(=N/c1ccc(I)cc1)C(Cl)=C2O` belongs 1000 nM.

`O=C1C(Cl)=C(Nc2ccc(F)cc2)C(=O)c2[nH]cnc21` had an IC50 of 1200 nM. To `Cc1nc2c([nH]1)C(=O)/C(=N/c1ccc(F)cc1F)C(Cl)=C2O` belongs 1200 nM; to `Cc1ccc(NC2=C(Cl)C(=O)c3nc[nH]c3C2=O)cc1`, 1400 nM. To `O=C1C(Cl)=C(Nc2ccc(C(F)(F)F)cc2)C(=O)c2[nH]cnc21` belongs 2500 nM; to `O=C1C(Cl)=C(Nc2ccc(C(F)(F)F)cc2)C(=O)c2[nH]c(C(F)(F)F)nc21`, 20000 nM; to `Cc1ccc(NC2=C(Cl)C(=O)c3nc(C)[nH]c3C2=O)cc1`, 800 nM.

In turn, `Cc1nc2c([nH]1)C(=O)/C(=N/c1ccc(Cl)cc1)C(Cl)=C2O` showed a concentration for half-maximal inhibition (IC50) of 2800 nM. As for `O=C1C(Cl)=C(Nc2ccc(F)c(F)c2)C(=O)c2[nH]cnc21`, the figure is 1100 nM; as for `Cc1nc2c([nH]1)C(=O)/C(=N/c1ccc(Cl)cc1Cl)C(Cl)=C2O`, 800 nM; as for `O=C1C(Br)=C(Nc2ccc(C(F)(F)F)cc2)C(=O)c2[nH]cnc21`, 3100 nM. For the molecule `Cc1nc2c([nH]1)C(=O)/C(=N/c1cccc(Cl)c1Cl)C(Cl)=C2O`, the midpoint of inhibition, the IC50, lay at 600 nM. As for `Cc1nc2c([nH]1)C(=O)/C(=N/c1ccc(C(F)(F)F)cc1)C(Cl)=C2O`, the figure is 600 nM; as for `COc1c(C)c2c(c(O)c1C/C=C(\C)CCC(=O)O)C(=O)OC2` [MYCOPHENOLIC ACID], 1000 nM.
